Activity calls are given as the source filed them. The calls are words filed in the database; no cut-off is given here.
Columns and labels:
CCRF-CEM = test: (§1) Cytotoxicity against human CEM cells assessed as reduction in cell viability after 6 days by trypan blue exclusion assay; assay type: cell-based; details: ccrf-cem, 144 h
West Nile virus = test: Antiviral activity against West Nile virus up to 10 uM; assay type: functional, organism-based
Hepatitis C virus = test: Antiviral activity against HCV genotype 1b infected in human HuH7 cells assessed as inhibition of viral RNA replication after 5 days by RT-PCR method; assay type: functional, organism-based, Hepacivirus hominis; details: Huh-7, 120 h
Summary of the method: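 Subgenomic HCV genotype 1b replicon in Huh-7 cells. Inhibition of replicon RNA replication was measured by extracting and amplifying HCV RNA. Cellular ribosomal RNA was extracted and amplified at the same time, as a parallel cytotoxicity read-out.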

[1] = system: Human immunodeficiency virus; test: Antiviral activity against Human immunodeficiency virus up to 10 uM; assay type: functional, organism-based
Huh-7 = test: Cytotoxicity against human HuH7 cells assessed as reduction in cell viability by MTT assay; assay type: cell-based
[2] = system: Respiratory syncytial virus; test: Antiviral activity against Respiratory syncytial virus up to 10 uM; assay type: functional, organism-based
PBMC = test: (§2) Cytotoxicity against human PBMC assessed as reduction in cell viability after 6 days by trypan blue exclusion assay; assay type: cell-based; details: pbmc, 144 h
Norovirus = test: Antiviral activity against Norovirus up to 10 uM; assay type: functional, organism-based
Chikungunya virus = test: Antiviral activity against Chikungunya virus up to 10 uM; assay type: functional, organism-based
Vero = test: (§3) Cytotoxicity against African green monkey Vero cells assessed as reduction in cell viability after 6 days by trypan blue exclusion assay; assay type: cell-based; details: chlorocebus sabaeus, vero, 144 h
[3] = system: unidentified influenza virus; test: Antiviral activity against Influenza virus up to 10 uM; assay type: functional, organism-based
Ebolavirus = test: Antiviral activity against Ebolavirus up to 10 uM; assay type: functional
Dengue virus = test: Antiviral activity against Dengue virus up to 10 uM; assay type: functional, organism-based
[4] = as §1; assay type: cell-based, CCRF-CEM; details: CEM cells
[5] = as §2; assay type: cell-based; details: PBMC
[6] = as §3; assay type: cell-based; details: chlorocebus sabaeus, Vero cells

SMILES | CC50 (CCRF-CEM) [µM] | Activity (West Nile virus) | EC50 (Hepatitis C virus) [µM] | Activity [1] | CC50 (Huh-7) [µM] | Activity [2] | CC50 (PBMC) [µM] | Activity (Norovirus) | Activity (Chikungunya virus) | CC50 (Vero) [µM] | Activity [3] | Activity (Ebolavirus) | Activity (Dengue virus) | EC90 (Hepatitis C virus) [µM] | CC50 at 144 h [4] [µM] | CC50 at 144 h [5] [µM] | CC50 at 144 h [6] [µM]
CC(C)OC(=O)[C@H](C)N[P@](=O)(OC[C@H]1O[C@@H](n2cnc3c(=O)[nH]c(N)nc32)C(Br)(Br)[C@@H]1O)Oc1ccccc1 | 34 | inactive | > 10 | inactive | > 10 | inactive | > 100 | inactive | inactive | > 100 | inactive | inactive | inactive |  |  |  | 
CC(C)OC(=O)[C@H](C)N[P@](=O)(OC[C@H]1O[C@@H](n2ccc(N)nc2=O)C(Br)(Br)[C@@H]1O)Oc1ccccc1 | 73 | inactive | > 10 | inactive | > 10 | inactive | > 100 | inactive | inactive | > 100 | inactive | inactive | inactive | > 10 |  |  | 
O=c1ccn([C@@H]2O[C@H](CO)C(O)C2(Br)Br)c(=O)[nH]1 (single isomer, unassigned) | > 100 | inactive | > 33 | inactive | > 33 | inactive | > 100 | inactive | inactive | > 100 | inactive | inactive | inactive | > 33 |  |  | 
Nc1nc2c(ncn2[C@@H]2O[C@H](CO)C(O)C2(Br)Br)c(=O)[nH]1 (single isomer, unassigned) | > 100 | inactive | > 10 | inactive | > 10 | inactive | > 100 | inactive | inactive | > 100 | inactive | inactive | inactive | > 10 |  |  | 
CC(C)OC(=O)[C@H](C)N[P@](=O)(OC[C@H]1O[C@@H](n2cnc3c(N)ncnc32)C(Br)(Br)[C@@H]1O)Oc1ccccc1 | 33 | inactive | > 10 | inactive | > 10 | inactive | 57 | inactive | inactive | 60 | inactive | inactive | inactive |  |  |  | 
Nc1ncnc2c1ncn2[C@@H]1O[C@H](CO)C(O)C1(Br)Br (single isomer, unassigned) | > 100 | inactive | > 10 | inactive | > 10 | inactive | > 100 | inactive | inactive | > 100 | inactive | inactive | inactive | > 10 |  |  | 
Nc1ccn([C@@H]2O[C@H](CO)C(O)C2(Br)Br)c(=O)n1 (single isomer, unassigned) | 82 | inactive | > 10 | inactive | > 10 | inactive | > 100 | inactive | inactive | > 100 | inactive | inactive | inactive |  |  |  | 
CC(C)OC(=O)[C@H](C)N[P@](=O)(OC[C@H]1O[C@@H](n2ccc(=O)[nH]c2=O)[C@](C)(F)[C@@H]1O)Oc1ccccc1 [SOFOSBUVIR] |  |  | 0.2 |  | > 10 |  |  |  |  |  |  |  |  | 0.5 | > 100 | > 100 | > 100
CC(C)OC(=O)[C@H](C)N[P@](=O)(OC[C@H]1O[C@@H](n2ccc(=O)[nH]c2=O)C(Br)(Br)[C@@H]1O)Oc1ccccc1 | 95 | inactive | 1.5 | inactive | > 10 | inactive | > 100 | inactive | inactive | > 100 | inactive | inactive | inactive | 2.7 |  |  | 
